Test results taken from ChEMBL document CHEMBL4513216, “Probing the Open Global Health Chemical Diversity Library for Multistage-Active Starting Points for Next-Generation Antimalarials” (ACS Infect Dis, 2020).

test: Toxicity liver stage against HepG2, at 10uM; type: cell-based; set-up: test concentration 10 uM, cell line HepG2-A16-CD81EGFP; settings: human, HepG2-A16-CD81EGFP cells; read-out: INHIBITION
Summary of the method: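 Uninfected HepG2-A16-CD81EGFP cells, 3 × 10^3 per well, 1536-well, plated on prespotted compound at 10 μM final, parasite-free screening media added to match infected plates; puromycin 10 μM positive, DMSO 0.5% negative; run in parallel with 48 h PbLuc assay at 37 °C, 5% CO2; viability by CellTiter-Glo luminescence, normalized to controls.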

| SMILES | cytotoxicity at 10 µM [%] |
| --- | --- |
| CNC(=O)CN1C(=O)CN(C(=O)COC)CCC(OC)c2ccccc21 (stereo not drawn) | -8.12 |
| CN1C(=O)C2(CC(=O)Nc3[nH]ncc32)c2ccc(F)cc21 (stereo not drawn) | -1.52 |
| Cc1nn(C)cc1C1CC(=O)Nc2c1cnn2C(C)C (stereo not drawn) | -4.31 |
| COC(=O)CCNC(=O)c1cc(-c2ccc(OC)cc2)nn1C | 4.75 |
| Cc1nn(CCNS(=O)(=O)c2ccccc2)c(C)c1Cl | -5.26 |
| CN1CCN(CC2CC2)C(=O)C12CCN(c1nccs1)CC2 | -6.01 |
| CN1Cc2ccccc2CC2(CCN(c3ncccn3)CC2)C1=O | -7.42 |
| CN1CCN(Cc2ccco2)Cc2cccnc21 | 2.04 |
| Cc1nn(C)c2c(=O)n(Cc3ccc(Cl)cc3)nnc12 | -3.02 |
| CCn1nc(C)c2nc(C(C)C)nc(NCC(=O)N3CCOCC3)c21 | 3.07 |
| Cc1cccc(Cn2ccc(NS(C)(=O)=O)n2)c1 | -6.6 |
| CCn1cc(N)c(C(=O)NCc2cnn(C)c2)n1 | -0.729 |
| CC(C)CC(=O)N1CCC(Nc2nc(O)cc(-c3ccsc3)n2)CC1 | 11.3 |
| CCc1nccn1-c1nccnc1C1CCCN(C(=O)COC)C1 (stereo not drawn) | -21.5 |
| O=C(N[C@@H]1CCC[C@@H](N2CCCC2)[C@@H]1O)c1cc2ccccc2[nH]1 | -16.2 |
| Cc1ccnc(C2CCN(C(=O)c3cnn(C)c3)C2)n1 (stereo not drawn) | -15 |
| COCCNCc1cc2c(C)cc(C)cc2n2c(=O)n(C)nc12 | -10.3 |
| O=C(Cn1c(=O)n(Cc2ccco2)c2ncccc21)NC1CCCC1 | -3.05 |
| Cc1cnccc1CN1CC[C@H](Oc2cccc(F)c2)[C@@](C)(O)C1 | -5.55 |
| CN(C)c1ccc(CC2COCCN(Cc3nccn3C)C2)nn1 (stereo not drawn) | -10.2 |
| O=C(c1ccncc1)N1CCC(c2nc(O)cc(-c3ccncc3)n2)C1 (stereo not drawn) | 0.873 |
| CN(C)c1cncc(C2CCN(C(=O)CO)CC2)n1 | -1.37 |

| SMILES | cytotoxicity at 10 µM [%] |
| --- | --- |
| O=C(c1ccc(Cl)cc1)N1CCC(N2CCCOC2=O)CC1 | 11.1 |
| CN1CC(=O)N(C2CCCNC2)Cc2c(NC3CCC3)ncnc21 (stereo not drawn) | 3.96 |
| CCn1nnnc1-c1cccc(NCc2nc(C)ccc2O)c1 | -1.71 |
| CC(C)(C)c1cc(NC(=O)CNC2CCc3ncnn3C2)on1 (stereo not drawn) | 9.03 |
| Cc1cc(S(C)(=O)=O)c(C)c(S(=O)(=O)NCC2CCCO2)c1 (stereo not drawn) | -8.02 |
| Cc1nc(CNC(=O)NCCC2=CCCC2)oc1C | -1.18 |
| Cc1ccc(S(=O)(=O)CCC(=O)N(C)Cc2cnn(C)c2)cc1 | -2.9 |
| CC(C)c1ccc2c(c1)CCCN2C(=O)CN(C)S(C)(=O)=O | 3.78 |
| O=C(Nc1ccc(Cl)cn1)C1CCN(CCc2ccccn2)CC1 | -6.55 |
| O=C(Nc1ccc(Cl)cn1)C1CCCN(CCc2ccccn2)C1 (stereo not drawn) | 7.33 |
| NC(=O)C1CCN(c2cncc(-n3cccn3)n2)CC1 | 12.5 |
| CC(C)OCCC(=O)NCCc1csc(N2CCCC2)n1 | -12.9 |
| Cc1cccc(C(=O)NCCNCC2CNc3ccnn3C2)c1 (stereo not drawn) | -0.00278 |
| CC(C)C1CN(C(=O)c2ccsc2)CCS1 (stereo not drawn) | 2.46 |
| Cc1cnn(CC2CCCN2C(=O)Cc2ccc3c(c2)CCO3)c1 (stereo not drawn) | -144 |
| CCNC(=O)CN1CCN(c2cc(C)nc(-c3ccncc3)n2)CC1 | 5.63 |
| O=C(NS(=O)(=O)c1ccc(F)cc1)C1CCOc2ccccc21 (stereo not drawn) | 9.91 |
| Cc1cc2cc(CNC3CCN(CC4CCOC4)CC3)oc2cc1C (stereo not drawn) | -8.14 |
| Cc1csc(CNCC(C)c2nc3ccccc3o2)n1 (stereo not drawn) | -15.6 |
| COCCNS(=O)(=O)c1ccc(CNc2ncccc2C#N)cc1 | 6.47 |
| CC(=O)c1ccc(C(=O)N2CCCCC2c2nc[nH]n2)cc1 (stereo not drawn) | -5.3 |
| Cc1noc(-c2ccnc(N3CCC(N4CCCC4)CC3)c2)n1 | 0.409 |

| SMILES | cytotoxicity at 10 µM [%] |
| --- | --- |
| CCc1n[nH]c(=O)c(C(=O)N2CCOC3(CCCC3)C2)c1CC | 13.3 |
| COc1ccccc1NC(=O)NC1(c2noc(CN(C)C)n2)CCCC1 | -5.22 |
| CC(=O)N1CCC(NC(=O)c2ccc3c(c2O)OC(C)(C)C3)CC1 | 0.519 |
| CS(=O)(=O)c1ccc(NC(=O)N2CCc3sccc3C2)cn1 | 85.1 |
| CSc1cc2c(cc1NC(=O)NCC(C)(C)C(N)=O)OCCO2 | -10.9 |
| COCC1COCCC12CCN(S(=O)(=O)c1ccccc1C)CC2 (stereo not drawn) | -5.42 |
| CCS(=O)(=O)N1C[C@@H](c2ccccc2)[C@@]2(CCNC2=O)C1 | -108 |
| Cn1cccc1C(=O)N1C[C@H]2CN(CCN3CCCC3)C(=O)[C@H]2C1 | -119 |
| O=C(c1cccc(F)c1)N1CC[C@@H]2CN(c3ncccn3)CCO[C@@H]2C1 | -71.5 |
| CN(C)C(=O)CNC(=O)c1ccn(-c2ccc3ccccn23)n1 | 0.74 |
| CN(C)[C@@H]1CCN(C(=O)c2ccsc2)[C@H]1Cc1cnn(C)c1 | -6.18 |
| COCC(C)NCc1nc(-c2ccc(C)cc2)c(-c2ccccn2)[nH]1 (stereo not drawn) | -3.81 |
| CNC(C(=O)N1CCC(c2nccn2C(C)C)CC1)c1ccccc1 (stereo not drawn) | 0.258 |
| C=C(C)COc1ccccc1C(=O)N1CCC(C(=O)NCC)C1 (stereo not drawn) | 8.89 |
| Oc1ccccc1N1CCN(c2ncnc3sc4c(c23)CCNC4)CC1 | 4.36 |
| CCCn1c(C)c(CC(=O)N(C)CCO)c2c1CC(C)(C)CC2=O | -3.64 |
| OCC1CCN(C[C@@H]2CN(C3Cc4ccccc4C3)C[C@@H]2CO)CC1 | -2.02 |
| Cc1cc(-c2nn(C)c(Cl)c2CN2CCCCC(N)C2)no1 (stereo not drawn) | -2.1 |
| CCc1c(C)sc2ncnc(N3C[C@H](O)[C@@H](N4CCCC4)C3)c12 | -4.36 |
| Cc1cc(N2CCCN3CCC[C@H]3C2)n2nc(C)c(C)c2n1 | 4.37 |
| COc1ccc(C(=O)N2CCOC(Cc3cccc(C(F)(F)F)c3)C2)o1 (stereo not drawn) | -0.869 |
| O=C1CCC2(CCCN(C(=O)c3ccoc3)C2)CN1CCc1c[nH]cn1 (stereo not drawn) | 4.54 |

| SMILES | cytotoxicity at 10 µM [%] |
| --- | --- |
| CCOCCCNc1nc2c(s1)c(C)nn2C | 1.54 |
| CC(C)N1CCCC(C(=O)N2CCN(c3cnn(C)c(=O)c3)CC2)C1 (stereo not drawn) | -3.75 |
| CCc1nc(C)sc1CN1CC[C@](C)(O)[C@H](C)C1 | -2.11 |
| CCN(Cc1noc(C2CC2)n1)C(=O)c1onc2ccccc12 | 1.61 |
| CCn1c(C2CCN(C(=O)c3ccc4sc(C)nc4c3)CC2)n[nH]c1=O | -18 |
| CCC[C@H]1CN(c2nc(CO)cs2)C[C@@H]1NC(=O)C1CCC1 | 6.07 |
| CN(Cc1noc2c1CCCC2)C(=O)C1CCOc2ccccc2C1 (stereo not drawn) | -7.11 |
| Cc1cc(N(C)CCn2ccnc2C)n2nccc2n1 | 4.09 |
| O=C(CCc1cn[nH]c1)N1CCC(C2CCN(c3ncccn3)CC2)C1 (stereo not drawn) | 10.2 |
| CN(Cc1cc(C(C)(C)C)n[nH]1)C(=O)c1ccc2nccn2c1 | -7.01 |
| CCC1c2cccn2CCN1C(=O)c1ccc2nonc2c1 (stereo not drawn) | -13.2 |
| Cc1nsc(NC(=O)N2CCN(Cc3ccc(F)cc3)C(=O)C2)n1 | 1.07 |
| OCCN1CCN(Cc2coc(-c3cccc(F)c3)n2)CC1 | -21.6 |
| CC(=O)c1ccc(N2CCN(C(=O)NCc3cc[nH]n3)CC2)cc1 | -2.17 |
| COc1c(CNC2CCN(C(=O)C(C)C)CC2)c(C(C)C)nn1C | 1.25 |
| CC(C(=O)N1CCCN(Cc2cnn(C(C)C)c2)CC1)n1ccnc1 (stereo not drawn) | -11.8 |
| CS(=O)(=O)NCC1CCCN(C(=O)COCC2CC2)C1 (stereo not drawn) | 4.28 |
| Cc1cc(NC(=O)NCC(O)c2ccc(F)cc2)n(C)n1 (stereo not drawn) | -2.69 |
| COc1ncccc1CNC(=O)N(Cc1ccc(F)cc1F)C1CC1 | 0.139 |
| COCCNC(=O)CN1CCC(N2CCN(C)C2=O)CC1 | 0.621 |
| OC(COCc1ccccc1Cl)CN1CCC(c2ccn[nH]2)CC1 (stereo not drawn) | -15.1 |
| CCc1ncc2c(n1)CN(C(C)C(=O)Nc1ccc(Cl)cn1)CC2 (stereo not drawn) | -0.915 |

| SMILES | cytotoxicity at 10 µM [%] |
| --- | --- |
| Cc1nc(CN(C)C2CCN(Cc3nc4ccccc4n3C)C2)no1 (stereo not drawn) | -9.26 |
| CCC(CC)NC(=O)Cn1cc(-c2ccccc2)cn1 | -0.0581 |
| Cc1nn(C)c(C)c1C1CCCN1CC(=O)Nc1cccnc1 (stereo not drawn) | -31.7 |
| CC(C)c1nnc(CN2CCCC2Cn2cncn2)o1 (stereo not drawn) | -11.1 |
| O=C1CCC2(CCC(NCc3cccnc3)CC2)N1Cc1ccccc1 (stereo not drawn) | -2.04 |
| COc1cc(N2CCCn3cnc(COC(C)C)c3C2)ncn1 | -5.3 |
| Cc1oncc1C(=O)N[C@@H]1CN(CC2CC2)C[C@@H]2CCCO[C@@H]21 | -103 |
| C[C@H]1CN(c2ccccn2)C[C@@]12CCN(Cc1cccnc1)C2=O | -1.16 |
| Cc1nc(CN2C(=O)CC[C@@H]3[C@H]2CCN3C(=O)c2ccccn2)cs1 | -77.7 |
| C[C@@H]1CN(C(=O)c2ccc[nH]2)C[C@]12CCN(CCN1CCCC1)C2=O | 10.4 |
| Cc1noc2nc(C3CCN(Cc4cccnc4)CC3)cc(C(F)F)c12 | -2.5 |
| CN(C)CCNC(=O)c1nc2c(s1)CCCN2C(=O)C1CC1 | -108 |
| c1cnc(N2CCO[C@H]3CN(CC4CCOCC4)C[C@H]32)nc1 | -95.9 |
| CCS(=O)(=O)N1CCN(Cc2ccncc2)c2nc(C)ccc2C1 | -70.8 |
| Cc1ccnc(C(=O)N2C[C@@H]3CN(S(C)(=O)=O)CCO[C@@H]3C2)c1 | -3.92 |
| CC(C)NC(=O)[C@H]1C[C@@H]2[C@@H](C1)OCCN2CC1CC1 | -6.13 |
| COCCN1CCC2(CCCN(c3ncccn3)C2)C1 (stereo not drawn) | 1.36 |
| O=C(Nc1cccnc1)[C@H]1C[C@H]2CN(S(=O)(=O)C3CC3)C[C@@H]1O2 | -71.8 |
| CC(=O)N1C[C@H]2CC[C@@H](C1)N(C(=O)CCc1n[nH]c3c1CCCC3)C2 | 10.3 |
| O=C(NCC1CCCCC1)N1C[C@@H]2C[C@H](C(=O)N3CCCC3)[C@H](C1)O2 | -2.48 |
